Source: paper PMC7312786 (Biochemistry, 2018)

Legend:
hpol η = target: T1, hpol η (Homo sapiens, UniProt Q9Y253); assay: Gel-based pol extension assay, hpol η; type: biochemical; conditions: read-out: IC50, hpol η, gel-based assay; best-fit value (95% confidence interval), three experiments
T1 sequence (Q9Y253 1-437): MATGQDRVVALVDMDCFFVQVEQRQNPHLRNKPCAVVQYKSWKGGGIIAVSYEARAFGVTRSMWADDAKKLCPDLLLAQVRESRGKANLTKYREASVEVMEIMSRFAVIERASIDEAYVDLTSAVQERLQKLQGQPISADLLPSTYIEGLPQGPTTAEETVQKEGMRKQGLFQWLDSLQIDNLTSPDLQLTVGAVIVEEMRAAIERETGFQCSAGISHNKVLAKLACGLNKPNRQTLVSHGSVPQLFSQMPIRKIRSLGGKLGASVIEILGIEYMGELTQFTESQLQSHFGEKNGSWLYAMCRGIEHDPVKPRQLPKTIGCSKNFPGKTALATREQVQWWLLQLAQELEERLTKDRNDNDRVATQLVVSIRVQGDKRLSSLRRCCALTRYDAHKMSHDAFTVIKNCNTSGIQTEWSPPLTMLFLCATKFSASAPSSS

hpol κ = target: T2, hpol κ (Homo sapiens, UniProt Q9UBT6); assay: Gel-based pol extension assay, hpol κ; type: biochemical
T2 sequence (Q9UBT6 19-526): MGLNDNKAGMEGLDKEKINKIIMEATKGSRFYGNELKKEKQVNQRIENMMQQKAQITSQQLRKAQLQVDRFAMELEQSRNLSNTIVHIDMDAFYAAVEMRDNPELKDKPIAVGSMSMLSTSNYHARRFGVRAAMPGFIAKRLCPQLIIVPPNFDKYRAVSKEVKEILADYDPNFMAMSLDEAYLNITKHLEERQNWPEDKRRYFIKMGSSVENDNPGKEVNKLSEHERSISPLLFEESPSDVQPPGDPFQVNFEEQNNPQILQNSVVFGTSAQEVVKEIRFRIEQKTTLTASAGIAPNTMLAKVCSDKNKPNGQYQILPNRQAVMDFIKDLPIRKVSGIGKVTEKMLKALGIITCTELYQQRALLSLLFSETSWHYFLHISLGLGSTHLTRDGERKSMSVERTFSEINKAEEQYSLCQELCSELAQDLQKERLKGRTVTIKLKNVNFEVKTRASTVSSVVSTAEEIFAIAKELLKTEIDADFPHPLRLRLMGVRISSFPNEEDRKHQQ
Outline: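 Gel extension assay with hpol ι core (residues 1–446) or hpol κ core (residues 19–526). Enzyme 2 nM preincubated 5 min with increasing test compound in 50 mM HEPES pH 7.5, 50 mM NaCl, 1 mM DTT, 0.1 mg/mL BSA, 10% glycerol. Started at 37 °C with 200 nM FAM-labeled 13/18-mer primer–template, 10 μM each dNTP, 5 mM MgCl₂. Quench: 20 mM EDTA/95% formamide, 95 °C. Triplicate; IC50 mean ± SD.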

Dpo1 = target: T3, Dpo1 (Saccharolobus solfataricus, UniProt P26811); assay: Fluorescence-based pol activity assay, Dpo1; type: biochemical, Sulfolobus solfataricus; conditions: 20 μM PNR-7-02
T3 sequence (P26811 1-882): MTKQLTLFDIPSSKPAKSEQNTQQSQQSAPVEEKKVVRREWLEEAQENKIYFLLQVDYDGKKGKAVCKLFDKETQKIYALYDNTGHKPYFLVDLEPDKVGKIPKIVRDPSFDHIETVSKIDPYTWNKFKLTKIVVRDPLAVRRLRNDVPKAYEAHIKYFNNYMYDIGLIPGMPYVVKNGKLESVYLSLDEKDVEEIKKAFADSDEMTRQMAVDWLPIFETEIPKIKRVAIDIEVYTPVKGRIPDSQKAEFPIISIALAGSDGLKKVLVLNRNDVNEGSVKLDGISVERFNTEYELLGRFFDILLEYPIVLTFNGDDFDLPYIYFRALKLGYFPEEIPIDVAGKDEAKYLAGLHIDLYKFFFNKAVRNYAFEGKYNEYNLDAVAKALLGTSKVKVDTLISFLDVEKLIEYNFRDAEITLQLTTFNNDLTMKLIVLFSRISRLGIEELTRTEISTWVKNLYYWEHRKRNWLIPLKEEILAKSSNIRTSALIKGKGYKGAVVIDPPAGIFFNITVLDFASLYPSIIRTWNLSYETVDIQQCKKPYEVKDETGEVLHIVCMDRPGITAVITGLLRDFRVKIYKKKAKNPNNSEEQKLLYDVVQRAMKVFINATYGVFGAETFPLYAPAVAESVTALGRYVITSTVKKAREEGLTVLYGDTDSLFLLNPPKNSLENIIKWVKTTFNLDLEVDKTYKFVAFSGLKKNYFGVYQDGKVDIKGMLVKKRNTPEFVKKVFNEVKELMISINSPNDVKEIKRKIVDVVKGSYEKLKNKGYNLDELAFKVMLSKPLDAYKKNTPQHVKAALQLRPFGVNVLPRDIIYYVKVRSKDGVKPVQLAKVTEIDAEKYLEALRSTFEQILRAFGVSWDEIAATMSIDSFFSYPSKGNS

hpol β = hpol β (Homo sapiens, UniProt P06746); assay: Fluorescence-based pol activity assay, hpol β; type: biochemical; conditions: 20 μM PNR-7-02
[1] = system: γH2AX in hpol η-proficient HAP-1 cells; assay: γH2AX immunoblotting, hpol η-proficient HAP-1 cells; type: cell-based, human; conditions: PNR-7-02 alone
Outline: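 HAP-1 cells treated with DMSO or 0.5 μM CDDP combined with 0.1 or 1 μM test compound. Pellets lysed at 4 °C in HEPES pH 7.5/Triton X-100 buffer with phosphatase and protease inhibitors. 30–40 μg protein run on 4–20% SDS-PAGE, transferred to nitrocellulose. Probed with anti-γH2AX (S139) 1:1500 and HRP anti-rabbit 1:4000; β-actin loading control; chemiluminescence. Bands normalized to β-actin, relative to DMSO; three biological replicates; t test.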

O=C1NC(=S)NC(=O)C1=Cc1cn(Cc2ccc3ccccc3c2)c2ccc(Cl)cc12 [PNR-7-02, 5-((5-chloro-1-(naphthalen-2-ylmethyl)-1H-indol-3-yl)methylene)-2-thioxodihydropyrimidine-4,6-(1H,5H)-dione]
IC50 (hpol η): 8 µM | Increase in IC50 against hpol κ (hpol κ; gel-based assay, relative to hpol η / hRev1): ~3 fold | IC50 (hpol κ; read-out: IC50, hpol κ, gel-based assay, best-fit value (95% confidence interval), three experiments): 22 µM | Effect on catalysis by Dpo1 (Dpo1): not affected at all | Pol activity relative to DMSO control, Dpo1 (Dpo1; mean (±SD)): 118 (±15) % | Effect on hpol β (hpol β): no effect | Pol activity relative to DMSO control, hpol β (hpol β; mean (±SD)): 103 (±8) % | μH2AX formation [1]: did not change
